# From PubChem BioAssay
# OXTR potentiator: human OXTR potentiation; P30559; CHO-OTR cells, Fluo-8 calcium fluorescence, potentiator mode; 0% = oxytocin EC15, 100% = EC100; activation, % at 3 µM; actives 0.061% (n = 320,000); AID 2445;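 active = activation above that plate's cutoff, the mean activation of tested compounds plus 3 SD, cut at about 6.6% in these data, passing the limit was not always enough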;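 note: 100% uses oxytocin at 75 nM as the full agonist control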
# Target sequence (P30559 whole entry, looked up): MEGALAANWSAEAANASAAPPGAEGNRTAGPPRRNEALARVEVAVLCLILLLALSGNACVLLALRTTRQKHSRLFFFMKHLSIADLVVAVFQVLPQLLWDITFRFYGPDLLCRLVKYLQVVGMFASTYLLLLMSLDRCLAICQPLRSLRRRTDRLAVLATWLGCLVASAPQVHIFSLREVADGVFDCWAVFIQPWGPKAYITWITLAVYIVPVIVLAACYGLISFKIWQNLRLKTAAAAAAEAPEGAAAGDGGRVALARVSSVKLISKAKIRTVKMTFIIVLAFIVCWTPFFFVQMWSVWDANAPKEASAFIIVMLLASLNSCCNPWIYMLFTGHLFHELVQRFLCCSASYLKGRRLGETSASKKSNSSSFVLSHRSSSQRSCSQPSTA
#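 Dosing: Single dose, 3.0 µM nominal final compound concentration | Material: Human OTR in CHO cells | Technique: Kinetic Fluo-8 calcium fluorescence | Benchmarks: EC15 oxytocin alone as 0%, 75 nM oxytocin as 100% | Probe or stimulus: Oxytocin at about EC15, sub-maximal agonist stimulus | Incubation: Compound 6 min at room temperature before oxytocin, 100 s read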
# OX1R antag-1: blocks the human orexin 1 receptor. O43613. OX1R-expressing cells, FRET antagonist read-out. inhibition, % at 6.6 µM. actives 1.8% (n = 330,000). AID 485270; in the data active = inhibition mostly above about 38%, no sharp cut-off; inactive = mostly below about 40%;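 note: 0% = agonist challenge alone and 100% = reference antagonist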
# V1R ag counter: V1a receptor agonism, counter-screen for OXTR agonists. activation, % at 3 µM. AID 2797. P37288. CHO-V1R cells, Fluo-8 calcium fluorescence, agonist mode; 0% DMSO, 100% 3 nM vasopressin. actives 0.25% (n = 320,000);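 active = activation above the mean activation of all tested compounds plus 3 SD, per screening run, cut at about 20% in these data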;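 note: signal is peak over basal fluorescence ratio across a 100 second FLIPR read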
# OX1R antag-2: antagonists of human orexin 1 receptor | O43613 | CHO/OX1R cells, Fluo-8 calcium fluorescence, orexin A | inhibition, % at 5 µM | actives 0.43% (n = 330,000) | AID 434989;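 active = inhibition above its plate's threshold, mean inhibition of all tested compounds on the plate plus 3 SD, cut at about 37% in these data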;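 note: 0% = orexin A challenge wells and 100% = SB-334867-A antagonist wells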
# CHO parental Ca: counter-screen for OX1R antagonists: effect in parental CHO cells. parental CHO-K1, ATP-induced calcium, Fluo-8 fluorescence. inhibition, % at 5.6 µM. actives 0.63% (n = 330,000). AID 463079;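 active = inhibition above that plate's mean sample inhibition plus 3 SD, cut at about 26% in these data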;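 note: 0% = ATP-challenged DMSO wells and 100% = DMSO wells without ATP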
#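 material = parental CHO cells | also added = ATP as calcium-mobilizing challenge | dosing = single point at 5.6 µM | detection = intracellular calcium via Fluo-8 no-wash fluorescent dye | read-out = % inhibition | benchmarks = low control ATP plus DMSO, high control DMSO only | repeats = one well per compound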
# OXTR agonist: activates the human oxytocin receptor. CHO-OTR cells, Fluo-8 calcium fluorescence; normalized: DMSO 0%, oxytocin 100%. activation, % at 3 µM. actives 0.32% (n = 320,000);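 active = activation above the mean of all tested compounds plus 3 SD, cutoff set per screening run, cut at about 20% in these data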;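 note: peak over basal fluorescence ratio from a 100 s FLIPR kinetic read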
# OXTR agonist cf: human OXTR agonism, confirmation | shares compounds with OXTR agonist | CHO-OTR cells, Fluo-8 calcium fluorescence, agonist | activation, % at 3 µM | actives 20% (n = 390);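 active = mean activation above about 20% derived from the earlier single-dose screen, limit read from the data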;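 note: peak over minimum fluorescence ratio per well during a 100 second FLIPR read; 0% = DMSO alone and 100% = oxytocin high control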
# V1aR counter 3x: V1R agonism in triplicate, counter-screen for OXTR agonists. shares compounds with OXTR agonist. CHO-V1R cells, Fluo-8 calcium fluorescence, agonist. activation, % at 3 µM. actives 10% (n = 390). AID 434991;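 active = mean activation over triplicate exceeds the hit threshold set in the earlier primary screen, cut at about 20% in these data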;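 note: peak over basal fluorescence ratio within a 100 second read; 0% = DMSO alone and 100% = 3 nM vasopressin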
# * hit, by the source's call; / = no result given; ! = a repeat was not active. Only some compounds are listed: those with a hit (about 2.6% of all), similar ones and a draw of the others.
SMILES,OXTR potentiator,OX1R antag-1,V1R ag counter,OX1R antag-2,CHO parental Ca,OXTR agonist,OXTR agonist cf,V1aR counter 3x
COc1ccc(NS(=O)(=O)c2ccc(C(=O)N3CCN(c4ccc(F)cc4)CC3)cc2)cc1,-14.0,7.5,15.6,33.8,27.3*,21.8*,16.4,14.5
O=C1NC[C@@H](Cc2cccc3ccccc23)N(CC2(c3ccccc3)CC2)C1=O,-10.0,5.9,1.2,-29.2,-22.6,22.5*,-0.3,-0.5
COc1ccc(C)cc1NC(=O)CCNS(=O)(=O)c1ccc2c(c1)CC(C)N2C(C)=O (stereo not given),-1.0,10.0,1.2,-21.3,-9.7,1.0,/,/
CC1CCN(C(=O)c2ccc(CNS(=O)(=O)c3ccc(C(C)(C)C)cc3)cc2)CC1,-5.7,22.3,2.1,23.6,-4.6,0.4,/,/
COc1ccc2c(C#CCCO)c(-c3ccc(S(C)(=O)=O)cc3)sc2c1,-12.0,3.6,6.9,6.2,6.5,11.2,/,/
CC(C)c1nc2c(c(=O)c3ccccc3n2C)c(=O)n1CCc1ccccc1,-13.6,19.0,18.4,-16.7,-32.5,28.2*,15.0,13.0
CCC(C)N1C(=O)/C(=C/c2c(NCCCOC(C)C)nc3c(C)cccn3c2=O)SC1=S (stereo not given),-6.9,7.2,18.3,31.7,16.0,20.7*,37.4*,84.9*
C=CCNc1ncnc2c1[nH]c1ccc(Cl)cc12,-6.5,25.5,12.2,9.7,9.9,21.6*,11.5,9.8
Nc1ncnc2c1ncn2[C@@H]1O[C@H](CNC(=O)[C@@H]2CCCN2S(=O)(=O)c2ccc(F)cc2)[C@@H](O)[C@H]1O,/,13.6,/,-7.3,-10.6,/,/,/
Cn1c(=O)c(C(=O)NCCO)c(O)c2ccccc21,-4.6,17.2,-0.1,-10.3,0.6,-0.3,/,/
O=C(/C=C/c1ccccc1)NC(NC(=S)Nc1ccc(Cl)cc1)C(Cl)(Cl)Cl (stereo not given),-23.5,75.2,8.8,16.0,3.8,5.2,/,/
O=c1oc2cc(O[C@@H]3OC[C@@H](O)[C@H](O)[C@H]3O)ccc2c2ccccc12,-6.2,2.1,1.8,-3.5,1.4,0.2,/,/
Brc1ccc(CN2CCN(Cc3c[nH]c4ccccc34)CC2)cc1,-18.4,-6.8,6.7,4.8,-5.5,19.9*,8.2,4.0
O=C(CSC(=S)N1CCCC1)N(Cc1nnc(-c2ccccc2Cl)o1)C1CC1,0.3,4.9,-0.3,-18.0,-21.8,-0.9,/,/
O=C(Nc1ncc([N+](=O)[O-])s1)c1cccs1,-21.9,74.9*,12.5,7.1,2.3,20.7*!,9.5,11.5
COC(=O)C1=C(C)N(Cc2ccccc2)C(=NCc2ccccc2)N[C@H]1c1cccc(C(F)(F)F)c1,-4.9,5.8,10.0,32.9,0.3,21.7*,12.0,3.6
N#C/C(=C\c1ccc(O)cc1)C(=O)NCc1cccc(Cl)c1,-8.8,0.8,18.5,-2.5,4.6,20.3*,13.9,9.8
Cc1cccc2sc(NC(=O)CCNS(=O)(=O)c3cccc4nonc34)nc12,-11.7,42.1,13.1,-3.6,4.9,20.1*,3.8,3.4
CC1=NN2C(=N)/C(=C\c3cc(C)n(Cc4ccccc4)c3C)C(=O)N=C2S1,-19.5,21.9,8.3,-3.1,-25.1,21.8*,4.0,8.4
COc1ccc(CNc2ncnc3c2[nH]c2ccccc23)cc1,-16.5,51.7*,15.6,25.6,24.1,26.3*,22.2*,18.5
COc1ccc2c(c1)CC/C(=C\c1ccc(OC)c(Cn3nc(C)cc3C)c1)C2=O,-20.8,10.4,9.9,2.0,-21.5,36.5*,7.9,8.4
O=C(O)C1CCCN(S(=O)(=O)c2ccc(-c3ccc(=O)[nH]n3)s2)C1 (stereo not given),0.4,29.2,-0.2,-10.8,-11.7,0.3,/,/
Cc1ccc(C(C)NC(=O)/C(C#N)=C\c2c(C)[nH]c3ccccc23)cc1 (stereo not given),-9.7,17.8,18.2,-5.1,33.0*,26.6*,14.5,8.7
COC(=O)C1=C(C)N(Cc2ccccc2)C(=NCc2ccc(OC)cc2)N[C@H]1c1cccc(F)c1,-15.3,5.8,19.8,28.4,24.3,24.5*,7.3,1.9
CC(C)(C)c1ccc(C2(C)NC(=O)NC2=O)cc1 (stereo not given),-4.3,-10.8,2.9,-11.2,-6.0,2.3,/,/
SMILES,OXTR potentiator,OX1R antag-1,V1R ag counter,OX1R antag-2,CHO parental Ca,OXTR agonist,OXTR agonist cf,V1aR counter 3x
CNc1ccccc1C(C)(C)c1cc(-c2cccc([N+](=O)[O-])c2)no1,-15.7,17.6,0.3,-22.0,-6.4,-2.8,/,/
Cc1cccc(NC(=O)C2(c3ccc([N+](=O)[O-])cc3)CCCC2)c1,-24.6,26.6,17.4,40.6,36.4*,22.1*,7.4,3.3
C[C@H]1COC(=O)[C@H](Cc2ccc(F)cc2)C/C=C\C[C@H](CC(=O)NCCO)C(=O)N1,1.0,4.7,0.5,-14.9,-3.6,0.5,/,/
Cc1c2ccccc2nc2c(F)c(NC(C)C)c(F)c(F)c12,-5.6,18.6,10.6,46.9,17.8,20.4*,51.4*,66.0*
CCN(c1ccccc1)S(=O)(=O)c1cc(C(=O)Nc2cccc(Cl)c2)ccc1F,-7.5,20.6,0.9,-1.6,12.0,0.7,/,/
CCOC(=O)C1CCN(S(=O)(=O)CCNC(=O)c2ccc(F)cc2)CC1,0.7,1.1,-1.3,-19.9,-2.5,-0.6,/,/
CCNS(=O)(=O)c1ccc(CCC(=O)NCc2ccccn2)cc1,-5.1,5.8,0.2,-11.0,-2.1,0.8,/,/
CN1CCc2c(sc(/N=C/c3cc(C(C)(C)C)ccc3O)c2C#N)C1,-3.1,7.6,0.3,-8.0,-7.6,4.5,/,/
COC(=O)c1sc(NC(=O)c2cc(-c3ccccc3)nc3ccccc23)c(C#N)c1C,-22.8,71.7*,11.0,13.8,-8.3,20.1*,17.2,13.1
CCc1ccc([C@@H]2CC=C(C(=O)O)[C@H](c3ccc(C)cc3)N2S(=O)(=O)c2ccc(C)cc2)cc1,-8.4,26.4,2.5,-1.6,-5.6,2.0,/,/
CCN1C(=O)[C@H]2[C@@H](c3ccc(-c4ccc(OC)cc4)c(OC)c3)N3CCCC[C@@]3(C(=O)OC)[C@H]2C1=O,-12.2,7.7,1.5,-20.9,-15.4,-0.1,/,/
O=C(CCNC(=O)c1ccccc1)Nc1cccnc1,-1.4,9.1,0.3,6.0,-5.3,0.9,/,/
CN1CCN(CCCN2c3ccccc3Sc3ccc(Cl)cc32)CC1,-17.0,11.0,10.5,-6.2,23.0,24.9*!,10.9,2.6
CC(C)(C)CC(C)(C)NCC(O)COc1c(F)cc(Br)cc1F (stereo not given),-18.6,-4.4,13.7,-21.1,-12.0,23.2*,1.5,0.3
Cc1ccc(C(=O)NC(=S)NNC(=O)c2ccccc2O)cc1,-23.2,-1.6,11.4,3.6,-10.5,21.6*,35.0*,29.8*
